What all share (assay type): functional
The target of series [1] is Lanosterol 14-alpha demethylase (Candida albicans (strain SC5314 / ATCC MYA-2876) (Yeast), UniProt P10613). The series can be described thus: Anticandida activity- (MIC90 compound) / (MIC90 bifonazole).
Series [2] deals with Candida albicans. The series can be described thus: In vitro antifungal activity against 40 strains of Candida albicans at pH 5.8. The method in brief: (§1)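 Broth serial-dilution MIC against 40 clinical C. albicans isolates from hospitalized patients, grown in Sabouraud broth at pH 7.2 or 5.8. Cells were pre-grown 18 h at 37 °C, inoculated at 10³/mL, and read at 24 h, 37 °C. Doubling dilutions ran 0.25–256 μg/mL from a DMSO/water solution. MIC was the lowest concentration with no visible growth against a DMSO/water blank.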

For series [3], the system named is Candida albicans. The series can be described thus: In vitro antifungal activity against 40 strains of Candida albicans at pH 7.2; (percent of resistant species at 256 ug/mL). In short, it runs like this: (§2)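 Broth serial-dilution test in Sabouraud broth at pH 7.2 or 5.8, against 40 fresh clinical C. albicans isolates from hospitalized patients. Inocula were 10³/mL, pre-grown 18 h at 37 °C in Sabouraud dextrose broth. Compound from a DMSO/water stock was twofold-diluted over 0.25–256 µg/mL. Visible growth was read at 24 h, 37 °C.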

For series [4], the system named is Candida. The series is described as follows: Tested In vitro for antifungal activity against Candida species. at pH 7.2; (range is from 8 to 128). In short, it runs like this:
(§3)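 Liquid serial-dilution MIC against 3 freshly isolated clinical Candida strains (two C. glabrata, one C. krusei) in Sabouraud broth at pH 7.2 or 5.8. Inoculum was 10³/mL after 18 h pre-culture at 37 °C, read at 24 h, 37 °C. Range was 0.25–256 μg/mL. Endpoint was no visible growth versus a DMSO/water blank.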

In series [5] the test system is Candida albicans. The series can be described thus: In vitro antifungal activity against 40 strains of Candida albicans at pH 7.2; minimum inhibitory concentration (range is from 4 to 64). In short, it runs like this:
as §1

The subject of series [6] is Candida albicans. The series is described as follows: In vitro antifungal activity against 40 strains of Candida albicans at pH 5.8; (range is from 1 to 32). The method in brief: as §1
Series [7] relates to Candida. The series is described as follows: Tested in vitro for antifungal activity against Candida species. at pH 5.8; range is from 4 to 16. In short, it runs like this: (§4)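 Fresh clinical isolates (two C. glabrata, one C. krusei) were pre-grown 18 h at 37 °C in Sabouraud dextrose broth. Broth double-dilution was run in Sabouraud broth at pH 5.8 or 7.2 over 0.25–256 µg/mL from a DMSO/water stock, with 10³/mL inoculum.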

The test system of series [8] is Candida. The series is described as follows: Tested In vitro for antifungal activity against Candida species. at pH 7.2; (percent of resistant species at 256 ug/mL). In short, it runs like this: (§5)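 Broth serial-dilution test in Sabouraud broth at pH 7.2 or 5.8, against 3 fresh clinical non-albicans isolates (two C. glabrata, one C. krusei). Inocula were 10³/mL, pre-grown 18 h at 37 °C. Compound was twofold-diluted over 0.25–256 µg/mL and read at 24 h, 37 °C for visible growth.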

In series [9] the test system is Candida albicans. The series is described as follows: In vitro antifungal activity against 40 strains of Candida albicans at pH 5.8; (percent of resistant species at 256 ug/mL). The method in brief: as §2
Series [10] has as its system Candida albicans. The series is described as follows: In vitro antifungal activity against 40 strains of Candida albicans at pH 7.2. In short, it runs like this: as §1
For series [11], the system named is Candida. The series is described as follows: Tested in vitro for antifungal activity against Candida species. at pH 5.8. In short, it runs like this: as §3
The test system of series [12] is Candida. The series is described as follows: Tested In vitro for antifungal activity against Candida species. at pH 7.2. The method in brief:
as §3

The subject of series [13] is Candida. The series can be described thus: Tested in vitro for antifungal activity against Candida species. at pH 5.8 (percent of resistant species at 256 ug/mL). The method in brief: as §5
Series [14] relates to Candida albicans. The series is described as follows: Tested in vitro for antifungal activity against Candida albicans at pH 5.8 (range 1-8). In short, it runs like this:
as §1

Series [15] deals with Candida. The series is described as follows: Tested in vitro for antifungal activity against Candida species. at pH 7.2 (value ranges from 0.5 to 8). In short, it runs like this: as §4
For series [16], the system named is Candida albicans. The series can be described thus: In vitro antifungal activity against Candida albicans (40 strains) at pH 7.2(value ranges from 0.5 to 32). In short, it runs like this: as §1
For series [17], the system named is Candida. The series is described as follows: Tested in vitro for antifungal activity against Candida species. at pH 7.2 (percent of resistant species at 256 ug/mL). The method in brief: as §5
Series [18] deals with Candida albicans. The series can be described thus: Tested in vitro for antifungal activity against Candida albicans at pH 5.8. The method in brief:
as §1

Series [19] deals with Candida albicans. The series is described as follows: In vitro antifungal activity against Candida albicans (40 strains) at pH 7.2,(percent of resistant species at 256 ug/mL). In short, it runs like this: as §2
Series [20] concerns Candida. The series is described as follows: Tested in vitro for antifungal activity against Candida species. at pH 7.2. The method in brief:
as §4

Series [21] relates to Candida. The series can be described thus: In vitro antifungal activity against 40 strains at pH 5.8,(percent of resistant species at 256 ug/mL). In short, it runs like this: as §2
For series [22], the system named is Candida albicans. The series is described as follows: In vitro antifungal activity against Candida albicans (40 strains) at pH 5.8,(percent of resistant species at 256 ug/mL). In short, it runs like this:
as §2

The subject of series [23] is Candida albicans. The series can be described thus: In vitro antifungal activity against Candida albicans (40 strains) at pH 7.2. In short, it runs like this:
as §1

For series [24], the system named is Candida albicans. The series can be described thus: In vitro antifungal activity against 40 strains of Candida albicans at pH 5.8; (range is from 32 to 256). In short, it runs like this: as §1
Series [25] concerns Candida. The series can be described thus: Tested in vitro for antifungal activity against Candida species. at pH 5.8; value ranges from 128 to >256. In short, it runs like this: as §4
Series [26] has as its system Candida albicans. The series is described as follows: IIn vitro antifungal activity against 40 strains of Candida albicans at pH 7.2; minimum inhibitory concentration (range is from 16 to 256). In short, it runs like this: as §1

Values after ≈ are worked out from the molar mass of the structure shown. A value given as a limit tells only on which side of the number the result lay.

Lanosterol 14-alpha demethylase, sequence (P10613 whole entry): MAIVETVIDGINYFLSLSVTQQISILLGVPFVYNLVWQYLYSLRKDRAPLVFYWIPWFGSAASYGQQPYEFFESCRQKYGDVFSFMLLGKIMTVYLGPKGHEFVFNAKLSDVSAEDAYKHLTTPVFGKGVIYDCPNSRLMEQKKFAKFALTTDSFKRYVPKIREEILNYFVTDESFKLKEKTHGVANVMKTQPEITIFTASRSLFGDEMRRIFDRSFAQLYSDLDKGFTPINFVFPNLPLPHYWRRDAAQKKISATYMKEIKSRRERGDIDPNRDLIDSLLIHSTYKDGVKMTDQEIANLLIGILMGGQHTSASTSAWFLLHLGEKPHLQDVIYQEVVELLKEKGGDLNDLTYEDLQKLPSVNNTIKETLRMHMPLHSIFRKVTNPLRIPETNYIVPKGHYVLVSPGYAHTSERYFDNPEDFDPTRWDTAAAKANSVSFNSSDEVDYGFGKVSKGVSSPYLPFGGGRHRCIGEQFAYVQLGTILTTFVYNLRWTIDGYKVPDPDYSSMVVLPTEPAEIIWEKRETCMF

With `CSc1ccc(-c2c[nH]cc2[C@H](c2ccc(Cl)cc2Cl)n2ccnc2)cc1`, the Ratio in series [1] was determined as 3. For the same compound, the minimal inhibitory concentration (MIC) in the series on Candida albicans [2] came to 7 µg/mL (≈ 16.9 µM); in the series on Candida albicans [10], 9.14 µg/mL (≈ 22.1 µM); against Candida [11] it was 9.3 µg/mL (≈ 22.4 µM); with Candida [12], 66.6 µg/mL (≈ 161 µM). Also, the MIC50 against Candida albicans [2] came out at 4 µg/mL (≈ 9.65 µM); against Candida albicans [10], 4 µg/mL (≈ 9.65 µM); against Candida [11], 8 µg/mL (≈ 19.3 µM); in the series with Candida [12], 64 µg/mL (≈ 154 µM). For the same compound, the MIC90 in the series on Candida albicans [2] was determined as 8 µg/mL (≈ 19.3 µM); against Candida albicans [10], 8 µg/mL (≈ 19.3 µM); with Candida [11], 16 µg/mL (≈ 38.6 µM); with Candida [12] it was 128 µg/mL (≈ 309 µM). Moreover, the Resistance with Candida albicans [3], in the series on Candida [8], in the series on Candida albicans [9] and with Candida [13] was 0% each time. Further, the Range in the series on Candida [4] stood at 128 µg/mL; in the series with Candida albicans [5], 64 µg/mL; in the series with Candida albicans [6], 32 µg/mL; with Candida [7], 16 µg/mL.
As to `Clc1ccc(-c2c[nH]cc2[C@H](c2ccc(Cl)cc2Cl)n2ccnc2)cc1`, the Range in the series with Candida albicans [14] worked out at 8 µg/mL; in the series on Candida [15] it was 8 µg/mL; with Candida albicans [16], 32 µg/mL; with Candida [11], 64 µg/mL. Besides, the Ratio in series [1] is recorded as 0.8. Moreover, the Resistance in the series with Candida [17], in the series with Candida albicans [19], in the series with Candida [21] and in the series with Candida albicans [22] was 0% throughout. The minimum inhibitory concentration (MIC) stood at 3.6 µg/mL (≈ 8.94 µM) in the series on Candida albicans [18], 5.01 µg/mL (≈ 12.4 µM) against Candida [20], 6 µg/mL (≈ 14.9 µM) with Candida [11] and 2.14 µg/mL (≈ 5.31 µM) against Candida albicans [23]. Besides, the MIC50 against Candida albicans [18] turned out to be 1 µg/mL (≈ 2.48 µM); in the series with Candida [20], 8 µg/mL (≈ 19.9 µM); against Candida [11], 8 µg/mL (≈ 19.9 µM); against Candida albicans [23], 2 µg/mL (≈ 4.97 µM). Besides, the MIC90 with Candida albicans [18] came out at 2 µg/mL (≈ 4.97 µM); against Candida [20], 8 µg/mL (≈ 19.9 µM); in the series on Candida [11] it was 64 µg/mL (≈ 159 µM); with Candida albicans [23] it was 4 µg/mL (≈ 9.93 µM).
For the compound `Oc1ccc(-c2c[nH]cc2[C@@H](c2ccc(Cl)cc2Cl)n2ccnc2)cc1`, the Ratio in [1] came to 26. Besides, the MIC in the series with Candida albicans [2] turned out to be 150 µg/mL (≈ 390 µM); against Candida albicans [10] it was 77.8 µg/mL (≈ 202 µM); in the series on Candida [11], 128 µg/mL (≈ 333 µM); with Candida [12] it was 256 µg/mL (≈ 666 µM). Also, the MIC50 with Candida albicans [2] was 32 µg/mL (≈ 83.3 µM); against Candida albicans [10], 16 µg/mL (≈ 41.6 µM); against Candida [11] it was above 256 µg/mL; in the series on Candida [12], 256 µg/mL (≈ 666 µM). For the same compound, the MIC90 against Candida albicans [2] was 128 µg/mL (≈ 333 µM); in the series on Candida albicans [10], 256 µg/mL (≈ 666 µM); in the series on Candida [11], above 256 µg/mL; with Candida [12], 256 µg/mL (≈ 666 µM). In addition, the Resistance with Candida albicans [3] turned out to be 0%; with Candida [8] it was 0%; with Candida albicans [9] it was 26%; with Candida [13], 67%. In addition, the Range in the series with Candida albicans [24] was 256 µg/mL; in the series on Candida [25], above 256 µg/mL; in the series on Candida [12], 256 µg/mL; in the series on Candida albicans [26], 256 µg/mL.

What is called MIC is the least concentration at which growth counts as inhibited. As usually defined, the MIC50 is the lowest concentration that inhibits either 50% of growth or 50% of the strains tested, depending on the study. High values mean weaker potency, low ones greater potency. Broadly, the MIC90 is the lowest concentration that inhibits either 90% of growth or 90% of the strains tested, depending on the study. Read a high MIC90 as weaker potency.

Values taken from ChEMBL document CHEMBL1135477, “Antifungal agents. 10. New derivatives of 1-[(aryl)[4-aryl-1H-pyrrol-3-yl]methyl]-1H-imidazole, synthesis, anti-candida activity, and quantitative structure-analysis relationship studies” (J Med Chem, 2002).
